The text below walks through data of ChEMBL document CHEMBL1132183 (J Med Chem, 1999).

Each structure is given as a SMILES string.

Assay [1] has as its target T1, 5-hydroxytryptamine receptor 1A (Homo sapiens, UniProt P08908).
T1 sequence (P08908 whole entry): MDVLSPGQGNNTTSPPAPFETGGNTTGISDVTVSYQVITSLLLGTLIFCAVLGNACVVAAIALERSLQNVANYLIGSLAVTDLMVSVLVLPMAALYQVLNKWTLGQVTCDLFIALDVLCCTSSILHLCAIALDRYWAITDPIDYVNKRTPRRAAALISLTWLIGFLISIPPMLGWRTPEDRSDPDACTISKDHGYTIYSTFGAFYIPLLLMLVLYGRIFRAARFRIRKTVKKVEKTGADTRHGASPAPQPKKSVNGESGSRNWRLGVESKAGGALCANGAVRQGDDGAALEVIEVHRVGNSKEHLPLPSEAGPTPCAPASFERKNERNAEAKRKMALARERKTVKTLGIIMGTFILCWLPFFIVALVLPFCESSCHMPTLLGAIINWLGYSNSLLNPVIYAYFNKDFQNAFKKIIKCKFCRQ
Nature of the assay: Displacement of [3H]8-hydroxy-2-(di-n-propylamino)tetralin from human 5-hydroxytryptamine 1A receptor. In outline: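 Membranes of HeLa cells stably transfected with human 5-HT1A (genomic clone G-21), in 50 mM Tris-HCl pH 7.4, 2.5 mM MgCl2, 10 μM pargiline. […] Nonspecific binding defined with 10 μM 5-HT. Filtration, scintillation counting. Ki by Cheng–Prusoff; 2–3 experiments in triplicate.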
In general terms: Loss of bound radioactivity is the signal in a displacement assay; it reports binding, not function.

The target of assay [2] is T2, Alpha-1D adrenergic receptor (Rattus norvegicus) (UniProt P23944).
T2 sequence (whole entry): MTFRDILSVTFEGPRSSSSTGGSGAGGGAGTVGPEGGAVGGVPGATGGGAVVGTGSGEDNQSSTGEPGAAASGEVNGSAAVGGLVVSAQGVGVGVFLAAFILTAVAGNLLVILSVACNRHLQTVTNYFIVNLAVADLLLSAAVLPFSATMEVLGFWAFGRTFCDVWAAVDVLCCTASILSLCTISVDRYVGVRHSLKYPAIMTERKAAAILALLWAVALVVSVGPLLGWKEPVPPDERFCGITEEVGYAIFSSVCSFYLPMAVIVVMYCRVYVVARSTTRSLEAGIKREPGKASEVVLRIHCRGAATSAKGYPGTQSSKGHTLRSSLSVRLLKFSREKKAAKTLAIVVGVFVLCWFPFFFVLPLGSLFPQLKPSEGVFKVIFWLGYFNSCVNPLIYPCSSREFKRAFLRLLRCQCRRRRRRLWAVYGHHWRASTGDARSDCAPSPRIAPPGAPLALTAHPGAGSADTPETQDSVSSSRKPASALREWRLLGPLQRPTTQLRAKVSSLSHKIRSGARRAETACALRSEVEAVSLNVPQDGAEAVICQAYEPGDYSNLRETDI
As to the kind of experiment: Alpha-1D adrenergic receptor subtype blocking activity (antagonism) against (-)-noradrenaline-induced contraction of rat thoracic aorta. It is filed as functional, tissue-based. In outline: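 Helicoidal strips of rat thoracic aorta under 1 g tension, bath with 0.01 μM desipramine and 1 μM (±)-propranolol, equilibrated ≥1 h. Cumulative (–)-noradrenaline curves at 30-min intervals: first two discarded, third as control, fourth after 30-min antagonist exposure. pKb by Arunlakshana–Schild from EC50 dose ratios at 2–3 antagonist concentrations, each tested four times.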

For assay [3], the target named is T3, Alpha-1B adrenergic receptor (Rattus norvegicus) (UniProt P15823).
T3 sequence (whole entry): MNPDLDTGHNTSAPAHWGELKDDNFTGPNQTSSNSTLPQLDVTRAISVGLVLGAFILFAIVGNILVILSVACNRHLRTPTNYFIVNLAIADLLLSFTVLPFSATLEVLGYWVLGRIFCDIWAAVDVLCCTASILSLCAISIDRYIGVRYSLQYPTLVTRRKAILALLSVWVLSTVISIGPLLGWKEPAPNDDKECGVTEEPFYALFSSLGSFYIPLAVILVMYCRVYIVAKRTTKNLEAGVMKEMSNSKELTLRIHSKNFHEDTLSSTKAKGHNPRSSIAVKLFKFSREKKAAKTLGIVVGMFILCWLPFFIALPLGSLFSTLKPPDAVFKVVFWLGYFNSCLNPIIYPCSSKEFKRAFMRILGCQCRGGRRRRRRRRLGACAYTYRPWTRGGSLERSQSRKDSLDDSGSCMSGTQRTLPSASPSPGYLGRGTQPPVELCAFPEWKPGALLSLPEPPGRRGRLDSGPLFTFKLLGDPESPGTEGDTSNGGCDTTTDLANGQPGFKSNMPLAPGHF
Nature of the assay: Antagonism of Alpha-1B adrenergic receptor subtype (-)-phenylephrine-induced contraction of rat spleen. It is filed as functional, tissue-based. In outline: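 Rat spleen, isometric cumulative (–)-phenylephrine curves at 30-min intervals; first discarded, second taken as control. Antagonist was equilibrated 30 min before the next curve.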

Assay [4] has as its target T4, Alpha-1A adrenergic receptor (Rattus norvegicus) (UniProt P43140).
T4 sequence (whole entry): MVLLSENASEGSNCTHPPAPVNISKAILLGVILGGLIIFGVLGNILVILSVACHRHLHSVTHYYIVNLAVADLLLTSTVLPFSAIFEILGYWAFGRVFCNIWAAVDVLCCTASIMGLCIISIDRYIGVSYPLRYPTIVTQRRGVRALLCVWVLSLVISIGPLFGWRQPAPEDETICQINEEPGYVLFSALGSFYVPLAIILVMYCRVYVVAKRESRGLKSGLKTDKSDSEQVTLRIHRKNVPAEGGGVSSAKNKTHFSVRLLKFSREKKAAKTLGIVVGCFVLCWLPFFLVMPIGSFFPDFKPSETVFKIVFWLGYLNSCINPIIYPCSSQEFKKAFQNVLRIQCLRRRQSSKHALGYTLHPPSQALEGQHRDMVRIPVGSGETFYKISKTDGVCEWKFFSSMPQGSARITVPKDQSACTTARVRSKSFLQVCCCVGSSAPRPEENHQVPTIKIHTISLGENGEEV
As to the kind of experiment: Antagonist activity against Alpha-1A adrenergic receptor (-)-noradrenaline-induced contraction of rat prostatic vas deferens. It is filed as functional, tissue-based. In outline:
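Isolated rat prostatic vas deferens with 0.01 μM desipramine in the bath. Isotonic cumulative (–)-noradrenaline curves were run at 30-min intervals: first discarded, second as control, then antagonist equilibrated 30 min before a new curve. pKb by Arunlakshana–Schild from dose ratios of EC50, at 2–3 antagonist concentrations, each tested four times.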

Assay [5] addresses Serotonin 2 (5-HT2) receptor (Rattus norvegicus, UniProt P30994+P08909+P14842). Nature of the assay: Displacement of [3H]ketanserin from rat brain 5-hydroxytryptamine 2 receptor. In outline:
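Rat cerebral cortex membranes (male Sprague–Dawley) in Tris-HCl pH 7.4 with 10 μM pargiline and 0.1% ascorbic acid were incubated 20 min at 37 °C with 0.7–1.3 nM [3H]ketanserin (5-HT2A). Nonspecific binding was defined by 2 μM ketanserin. Bound label was counted after filtration, and Ki was derived by Cheng–Prusoff.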

Assay [6] concerns the target T5, Alpha-1A adrenergic receptor (Homo sapiens, UniProt P35348).
T5 sequence (P35348 whole entry): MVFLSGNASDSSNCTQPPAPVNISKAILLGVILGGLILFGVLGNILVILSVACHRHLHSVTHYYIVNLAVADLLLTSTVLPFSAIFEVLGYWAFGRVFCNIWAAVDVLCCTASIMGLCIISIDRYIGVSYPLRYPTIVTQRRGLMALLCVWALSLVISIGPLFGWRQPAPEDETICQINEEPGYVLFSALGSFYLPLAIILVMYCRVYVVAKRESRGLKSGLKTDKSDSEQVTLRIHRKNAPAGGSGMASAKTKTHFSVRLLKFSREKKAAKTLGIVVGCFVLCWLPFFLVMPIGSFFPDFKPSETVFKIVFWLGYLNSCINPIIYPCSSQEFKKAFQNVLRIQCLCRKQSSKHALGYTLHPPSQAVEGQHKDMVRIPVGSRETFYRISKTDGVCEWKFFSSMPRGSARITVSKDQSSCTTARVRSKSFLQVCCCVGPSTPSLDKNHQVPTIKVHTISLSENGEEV
As to the kind of experiment: Displacement of [3H]prazosin from human cloned Alpha-1A adrenergic receptor. In outline: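 CHO cells stably transfected with each human α1 subtype; 30 μg membrane protein in 50 mM Tris-HCl pH 7.4 with 0.1–0.4 nM [3H]prazosin, 30 min at 25 °C. Competitors 1 pM–10 μM. Nonspecific binding defined with 10 μM phentolamine. Filtration, scintillation counting. Ki by Cheng–Prusoff; 2–3 experiments in triplicate.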

For orientation: Ki means the equilibrium dissociation constant of an inhibitor or competing ligand from its target. Low readings indicate tighter binding, high ones weaker binding. As a reminder, the pKb is the Kb on a negative log10 scale, so that one unit is a factor of ten. Read a low pKb as a high Kb.

In assay [1], `COc1ccccc1O[C@@H]1CCC(NCC2COc3ccccc3O2)C1O` (stereo in doubt; 5) [listing 1 of 2 here] showed an inhibition constant (Ki) of 24.5 nM.

As for `OC1C(NCC2COc3ccccc3O2)CC[C@H]1Oc1ccccc1` (stereo in doubt; 4), the pKb in assay [2] is 7.85; in assay [3] it was 6.47; in assay [4], 5.7.

Consider `OC1C(NCC2COc3ccccc3O2)CC[C@H]1Oc1ccccc1` (stereo in doubt; 3), for which the negative-log Kb (pKb) in assay [2] is 7.66; in assay [3] it was 6.45; in assay [4], 5.48.

Consider `COc1cccc(OC)c1O[C@@H]1CCC(NCC2COc3ccccc3O2)C1O` (stereo in doubt; 7) [listing 1 of 2 here], for which affinity in assay [1] was put at a Ki of 50.1 nM.

On to `COc1cccc(OC)c1O[C@@H]1CCC(NCC2COc3ccccc3O2)C1O` (stereo in doubt; 7) [listing 2 of 2 here], for which the results for the pKb in assay [2], in assay [3] and in assay [4] were 7.32, 6.27 and 5.89, respectively.

Turning to `COc1cccc(OC)c1O[C@@H]1CCC(NCC2COc3ccccc3O2)C1O` (stereo in doubt; 8) [listing 1 of 2 here], the negative-log Kb (pKb) stood at 6.94 in assay [2], 6.17 in assay [3] and 5.79 in assay [4].

On to `COc1cccc(OC)c1O[C@@H]1CCC(NCC2COc3ccccc3O2)C1O` (stereo in doubt; 8) [listing 2 of 2 here], for which the inhibition constant (Ki) in assay [1] is 33.9 nM.

In assay [1], `COc1ccccc1O[C@@H]1CCC(NCC2COc3ccccc3O2)C1O` (stereo in doubt; 6) [listing 1 of 2 here] showed an inhibition constant Ki of 26.9 nM.

Regarding `COc1cccc(OC)c1OCCNCC1COc2ccccc2O1` (stereo not drawn), the negative-log Kb (pKb) was found to be 8.6 in assay [2], 8.21 in assay [3] and 9.36 in assay [4]. Moreover, the “Log Ki” value in assay [5] is -6. Besides, the figures for the Ki in assay [6] and in assay [1] were 0.427 nM and 2.09 nM, respectively.

As for `COc1ccccc1O[C@@H]1CCC(NCC2COc3ccccc3O2)C1O` (stereo in doubt; 6) [listing 2 of 2 here], the negative-log Kb (pKb) amounted to 7.3 in assay [2], 6.8 in assay [3] and 6.56 in assay [4].

Take `COc1ccccc1O[C@@H]1CCC(NCC2COc3ccccc3O2)C1O` (stereo in doubt; 5) [listing 2 of 2 here]: the pKb in assay [2] was found to be 7.15; in assay [3], 6.24; in assay [4] it was 5.68.
